WT yeast gro inh: growth inhibition of WT strain, primary screen, mitochondrial fusion inhibitor project, WT and mutant strains, chemical genetic | 190,000 compounds, 2.1% hits | mitochondrial fusion phenotypic screen | inhibition, % at 10 µM; in the data active = inhibition above about 58%; tested in S. cerevisiae
RAM network inh: inhibitors of the yeast RAM network, primary screen, dse1pr::URA3 reporter, 5-FOA selection | S. cerevisiae dse1pr::URA3 reporter, 5-FOA growth OD615, 2 d; analog-sensitive cbk1-as2 kinase mutant strain | inhibition, % at 50 µM | 190,000 compounds, 1.8% hits | AID 868, 2007;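 active = inhibition above a set limit, 3 SD over mean compound inhibition, cut at about 8.4% in these data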;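 also: inhibition rescues growth on 5-FOA so higher OD means more RAM inhibition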
Yeast growth inh: growth inhibitors of yeast BB579 in restrictive medium, primary screen, yeast lifespan-shortening project, S. cerevisiae | inhibition, % at 10 µM | OD615, 48 h | 140,000 compounds, 0.51% hits | AID 804, 2007;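 active = inhibition above a set limit, 3 SD over the mean compound inhibition, cut at about 44% in these data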
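Assay system: S. cerevisiae DeaD strain BB579 yeast. Medium: CSMM-D restrictive synthetic medium containing dextrose (glucose). Times: 4 h cell preincubation, 48 h compound exposure, 30 °C humidified. Signal: OD615 turbidity measurement. Benchmarks: positive control amphotericin B 10 µg/mL.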
DAT uptake mod: changed hDAT dopamine uptake under cocaine IC80, either direction, primary screen, cocaine antagonist project, cell-based, LLC-PK1 hDAT, [14C]-dopamine uptake, MLSMR. Sodium-dependent dopamine transporter (Homo sapiens), Q01959. LLC-PK1 hDAT cells, [14C]-dopamine uptake with cocaine IC80; actives deviate in either direction. B-score at 10 µM. 110,000 compounds, 1.3% hits;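 active = Z score or B-score, a plate-position-corrected score, falls beyond the plate's 99.7% confidence bounds, in either direction; inactive = both scores lie inside the 99.7% bounds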
Target sequence (Q01959 whole entry, looked up): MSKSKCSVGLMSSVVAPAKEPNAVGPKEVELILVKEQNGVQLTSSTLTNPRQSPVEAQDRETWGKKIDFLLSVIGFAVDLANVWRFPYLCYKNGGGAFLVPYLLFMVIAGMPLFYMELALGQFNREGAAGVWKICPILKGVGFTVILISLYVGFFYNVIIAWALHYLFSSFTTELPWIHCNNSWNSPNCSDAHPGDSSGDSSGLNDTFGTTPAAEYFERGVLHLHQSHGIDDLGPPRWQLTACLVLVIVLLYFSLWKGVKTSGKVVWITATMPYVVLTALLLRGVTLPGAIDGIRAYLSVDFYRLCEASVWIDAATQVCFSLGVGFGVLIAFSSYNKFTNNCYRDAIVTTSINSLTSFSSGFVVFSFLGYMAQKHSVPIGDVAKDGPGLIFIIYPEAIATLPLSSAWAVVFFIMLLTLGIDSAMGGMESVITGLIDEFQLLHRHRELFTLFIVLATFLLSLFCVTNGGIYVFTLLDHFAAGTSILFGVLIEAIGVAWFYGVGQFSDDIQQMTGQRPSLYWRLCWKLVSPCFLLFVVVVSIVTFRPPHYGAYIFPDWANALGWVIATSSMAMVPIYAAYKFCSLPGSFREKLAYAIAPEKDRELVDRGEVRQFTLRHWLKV
Measles CPE: compounds protecting cells from measles virus cytopathic effect, primary screen, measles RdRp inhibitor project, single point, MLSMR library, absorbance; Measles virus-infected cells, CPE protection; protection (pct of control), % at 4 µM; 140,000 compounds, 1.5% hits; in the data active = protection mostly above about 24%, no sharp cut-off; inactive = mostly below about 26%
Yeast life ext: compounds extending yeast replicative lifespan, primary screen, S. cerevisiae, OD615 | inhibition of the nicotinamide effect, % at 10 µM | 130,000 compounds, 0.68% hits | S. cerevisiae growth with nicotinamide; deaD strain in restrictive glucose medium;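 active = inhibition above a set limit, placed 3 SD over the median of all compounds, cut at about 26% in these data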
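System: DeaD-strain S. cerevisiae / Buffer or medium: CSMM-D, restrictive glucose (dextrose) synthetic minimal medium / Probe or stimulus: nicotinamide, 1.5 mM, co-present with compound / Compound: one concentration, 10 µM, DMSO 0.25% / Incubation: 48 h compound exposure at 30 °C, humidified / Technique: optical density (absorbance) at 615 nm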
RAM efflux-def: 5-FOA growth of efflux-deficient control yeast, dose response, counter-screen for RAM network inhibitor project, S. cerevisiae, OD615. S. cerevisiae efflux-deficient reporter strain, 5-FOA growth OD615, 2 days. max inhibition, %. AID 1305, 2008. shares compounds with RAM network inh. 1,200 tested, under 10 active; call rule not given here
Of the large screens only hits and unclear results are named; the others gave an inactive call (follow-up assays come after a bar, where shown). A selection: hits, their analogues and other compounds. The true share with any hit is near 6.1%.

O=S(=O)(NCCc1csc(-c2ccc(C(F)(F)F)cc2)n1)c1ccc2c(c1)OCCO2	WT yeast gro inh 74, RAM network inh 12 | RAM efflux-def inactive
Brc1ccc(Cn2c(-c3ccc(Br)o3)nc3ccccc32)o1	RAM network inh 13 (no result: DAT uptake mod) | RAM efflux-def inactive
O=C1NC(=S)S/C1=C/c1ccc(N2CCOCC2)o1	none (no result: DAT uptake mod)
CSc1nncn1/N=C/c1ccc([N+](=O)[O-])cc1	none (no result: Yeast growth inh, DAT uptake mod, Measles CPE, Yeast life ext)
CC1CCCCN1C(=O)c1cc(Cl)ccc1[N+](=O)[O-] (stereo not given)	none (no result: DAT uptake mod)
CC(CC(=O)NCc1cccnc1)c1ccccc1 (stereo not given)	none (no result: Yeast life ext)
CCOC(=O)c1cc(C)sc1NC(=O)C(c1ccccc1)c1ccccc1	RAM network inh 16 (no result: DAT uptake mod) | RAM efflux-def inactive
C=CCSc1nnc(CCCCCN2C(=O)c3cccc4cccc(c34)C2=O)o1	RAM network inh 16 (no result: DAT uptake mod) | RAM efflux-def inactive
Cc1cccc(OCCC(=O)Nc2ccc(C)c(S(=O)(=O)N3CCCCC3)c2)c1	RAM network inh 16 (no result: DAT uptake mod) | RAM efflux-def inactive
COc1ccc(OC)c2c1sc(=NC(=O)c1cccc(N3C(=O)CCC3=O)c1)n2C	none
Cc1ccc(S(=O)(=O)NCc2ccc3c(c2)cc(C)n3C)cc1	RAM network inh 12 | RAM efflux-def inactive
Cc1ccc(NC(=O)c2ccc(F)cc2)cc1S(=O)(=O)N1CCCCCC1	RAM network inh 12 (no result: Yeast growth inh, DAT uptake mod, Measles CPE, Yeast life ext) | RAM efflux-def inactive
CCOC(=O)c1cnc(SC)nc1Oc1cccc(NC(=O)c2ccc(C)cc2)c1	RAM network inh 18 | RAM efflux-def inactive
COCCNc1c(-c2cc3ccc(C)c(C)c3[nH]c2=O)nc2ccccn12	none (no result: Yeast growth inh, DAT uptake mod, Measles CPE, Yeast life ext)
CC[C@H]1OC(=O)[C@H](C)[C@@H](O[C@H]2C[C@@](C)(OC)[C@@H](O)[C@H](C)O2)[C@H](C)[C@@H](O[C@@H]2O[C@H](C)C[C@H](N(C)C)[C@H]2O)[C@](C)(O)C[C@@H](C)CN(C)[C@H](C)[C@@H](O)[C@]1(C)O	none (no result: WT yeast gro inh, RAM network inh, Yeast growth inh, Measles CPE, Yeast life ext)
COC(=O)c1ccccc1NC(=S)NC(=O)COc1ccccc1Cl	none (no result: DAT uptake mod)
O=C(c1cccs1)n1nc(-c2ccc(Cl)cc2)nc1NCc1ccco1	RAM network inh 13 | RAM efflux-def inactive
